How the values were obtained:
EAAT2 protein expression = conditions: mice, intraperitoneal injection; cited from earlier work
EAAT2 = conditions: cited from earlier work
[1] = system: EAAT2 protein expression (human EAAT2 transcripts with the 1091-nucleotides 5′ UTR); test: Cell-based ELISA for EAAT2 protein expression in PA-EAAT2 cells; conditions: retinoic acid 1.5 μg/mL, 384-well format, vs DMSO
Summary of the method: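 PA-EAAT2 cells at 8000/well, grown 36 h in 2% FBS DMEM with geneticin, then switched to serum-free DMEM/geneticin and exposed 72 h (0.20% DMSO final). Fixed 2 h in 4% formaldehyde; peroxide quench, milk block; rabbit anti-EAAT2 1:2000 overnight at 4°C, HRP anti-rabbit 1:6000 for 2 h; chemiluminescence read at 40 min. % activation vs DMSO wells; EC50 from 12-point 3-fold series, […], quadruplicate.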

In the case of `CO/N=C(\C(=O)N[C@@H]1C(=O)N2C(C(=O)O)=C(CSc3nc(=O)c(=O)[nH]n3C)CS[C@H]12)c1csc(N)n1` [ceftriaxone, Ceftriaxone], the “induction of EAAT2 protein expression or glutamate uptake activity” value (EAAT2 protein expression) is given as “only slightly induces”.

For `C[C@]12C[C@H](O)[C@H]3[C@@H](CCC4=CC(=O)CC[C@@]43C)[C@@H]1CC[C@@H]2C(=O)CO` [corticosterone], the “translational activator of EAAT2” value (EAAT2) is listed as “translational activator of EAAT2”.

With `CC1=C(/C=C/C(C)=C/C=C/C(C)=C/C(=O)O)C(C)(C)CCC1` [retinoic acid] the “PA-EAAT2 cell signal increase” value [1] was 2- to 3.5 fold.

Reference: publication PMC3016154 (Journal of biomolecular screening, 2010)
